MsrA inh – inhibitors of bovine MsrA; inhibition, % at 15.5 µM; 0.75% of 360,000 active; purified bovine MsrA, absorbance read-out; AID 651718; in the data active = inhibition above about 4.5%
bovine MsrA act – bovine methionine sulfoxide reductase A activation. purified bovine MsrA, absorbance read-out. activation, % at 10.6 µM. 0.3% of 360,000 active. AID 602163; in the data active = activation above about 7.5%
Tb MetRS inh – Trypanosoma brucei MetRS inhibition; purified T. brucei MetRS, ATP depletion, Kinase-Glo luminescence; inhibition, % at 11.9 µM; 0.4% of 360,000 active; AID 624268;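 active = inhibition above a per-plate cutoff of the control wells' mean inhibition plus 3 SD, cut at about 5.5% in these data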
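Test system – parasite MetRS enzyme · Reagent – substrates ATP, L-methionine and bulk Escherichia coli tRNA · Doses – 11.9 µM compound single dose, 0.9% DMSO · Times – 15 min enzyme-compound preincubation, 2 h reaction, 10 min detection, 25 °C · Signal – Kinase-Glo luminescence, ATP depletion format · Controls – DMSO-only wells as low control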
m5-HT2A agonist – activates the mouse 5-HT2A serotonin receptor. activation, % at 7.6 µM. 0.66% of 360,000 active. CHO-K1 mHTR2A beta-arrestin complementation, luminescence; percent of 30 µM serotonin response;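 active = activation above a run cutoff, the mean activation of all tested compounds plus 3 SD, cut at about 14% in these data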
Target sequence (P35363 whole entry, looked up): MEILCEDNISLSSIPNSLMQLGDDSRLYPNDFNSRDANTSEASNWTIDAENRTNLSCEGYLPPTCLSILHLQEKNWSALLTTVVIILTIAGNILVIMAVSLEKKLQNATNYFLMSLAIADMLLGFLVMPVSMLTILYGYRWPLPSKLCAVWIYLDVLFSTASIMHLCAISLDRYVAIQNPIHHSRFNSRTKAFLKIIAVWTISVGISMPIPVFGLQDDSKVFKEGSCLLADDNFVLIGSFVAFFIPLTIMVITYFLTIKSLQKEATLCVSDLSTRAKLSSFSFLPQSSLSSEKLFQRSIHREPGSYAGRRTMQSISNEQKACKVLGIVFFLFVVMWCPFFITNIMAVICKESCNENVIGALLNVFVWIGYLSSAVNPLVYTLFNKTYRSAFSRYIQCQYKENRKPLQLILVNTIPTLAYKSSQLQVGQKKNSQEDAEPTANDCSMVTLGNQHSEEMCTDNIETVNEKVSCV
AI-2 QS modul – modulates the Vibrio harveyi AI-2 quorum sensing system. Vibrio harveyi JMH597 AI-2 luminescence/OD600 ratio, 9 h; active compounds read low; strain lacks LuxN and CqsS sensors; 0 = neutral-control median. activity change, % at 7.5 µM. 0.4% of 300,000 active. AID 2094; in the data active = activity change below about -75%, passing the limit was not always enough; inconclusive = no clear call, values can overlap the other calls;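 also: luminescence divided by OD600 gain over 9 h not by final OD600 alone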
AHR act – activates the human aryl hydrocarbon receptor; 2.5% of 320,000 active; activation, % at 5 µM; AID 2796; AHR-responsive luciferase reporter cells, luminescence; in the data active = activation above about 47%
JMH597 growth – retest: inhibitors of Vibrio harveyi JMH597 growth. shares compounds with AI-2 QS modul. OD600 absorbance, 9 h; lacks LuxN and CqsS sensors. growth inhibition, % at 7.5 µM. 1% of 750 active;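 active = every replicate shows growth inhibition above 50%; inconclusive = at least half, but not all, replicates pass that cutoff; inactive = fewer than half of replicates pass it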
BB721 lum counter – retest counter-screen: lowers luminescence of constitutive-QS Vibrio harveyi BB721; shares compounds with AI-2 QS modul; 95% of 750 active; 9 h; inhibition, % at 7.5 µM;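 active = inhibition above about 80% in every replicate, not just on average, limit read from the data; inconclusive = at least half of replicates past the limit, but not all; inactive = fewer than half of replicates past the limit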
BB721 growth rt – retest: blocks Vibrio harveyi BB721 growth | shares compounds with AI-2 QS modul | OD600 absorbance, 9 h | growth inhibition, % at 7.5 µM | 3% of 750 active;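 active = every replicate shows growth inhibition above 50%; inconclusive = at least half but not all replicates above 50% inhibition; inactive = under half of replicates above 50% inhibition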
JMH597 AI-2 mod – Vibrio harveyi AI-2 signaling luminescence modulation – JMH597 strain, confirmation. shares compounds with AI-2 QS modul. Vibrio harveyi JMH597 AI-2 quorum sensing luminescence, 9 h; luxN and CqsS knockout, AI-2 only. inhibition, % at 7.5 µM. 97% of 750 active. AID 2736;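 active = every replicate shows more than 75% inhibition of signal versus neutral control wells; inconclusive = half to three quarters of replicates exceed 75% inhibition; inactive = fewer than half of replicates exceed 75% inhibition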
Of the large screens only hits and unclear results are named; the others gave an inactive call (follow-up assays come after a bar, where shown). Most compounds without a hit are left out; they make up all but 4.4% or so of the library.

O=C1CN(C(=O)CN2CCCC2)C(c2ccccc2)c2cc(Br)ccc2N1 (stereo not drawn)	none
Cc1ccccc1-c1ccc2c(c1)[C@@H]1C[C@H](N(C)C(=O)c3ccco3)[C@H]([C@H](C)O)CN1CC2	none (no result: bovine MsrA act, Tb MetRS inh, m5-HT2A agonist, AI-2 QS modul, AHR act)
N/C(=N\OC(=O)CCCOc1ccccc1)c1ccccc1	AI-2 QS modul -83 | JMH597 growth inactive | BB721 lum counter 92 | BB721 growth rt inactive | JMH597 AI-2 mod 93
CCN(C(=O)CSc1nc(C)c(C)c(C)n1)C1CCS(=O)(=O)C1 (stereo not drawn)	none (no result: AI-2 QS modul)
COc1ccc(CN2CCC(n3nccc3NC(=O)CCc3ccccc3)CC2)c(C)c1C	none (no result: AHR act)
CCCC1(c2ccccc2)NC(=O)N(CC(=O)Nc2cc(OC)cc(OC)c2)C1=O (stereo not drawn)	AI-2 QS modul -80.6 | JMH597 growth inactive | BB721 lum counter inconclusive | BB721 growth rt inactive | JMH597 AI-2 mod 85.4
Cc1cc(Cl)ccc1Nc1ncccc1C(N)=O	none
CN(C)C(=O)COc1ncnc2sc(-c3ccccc3)cc12	AI-2 QS modul -84.1 | JMH597 growth inactive | BB721 lum counter 94.1 | BB721 growth rt inactive | JMH597 AI-2 mod 97.0
CCc1nnc(NC(=O)CSc2ccc(-c3ccco3)nn2)s1	AI-2 QS modul -82.6 | JMH597 growth inactive | BB721 lum counter 94.2 | BB721 growth rt inactive | JMH597 AI-2 mod 95.8
COc1ccc(-c2[nH]ncc2/C=C(\C#N)C(=O)NC2CC2)cc1	none
Cc1nnc(NC(=O)Cn2nc(C)c3ccccc3c2=O)s1	AI-2 QS modul -90 | JMH597 growth inactive | BB721 lum counter 98 | BB721 growth rt inactive | JMH597 AI-2 mod 99
CC(C)OC(=O)CSc1nc(N2CCOCC2)c2c(c1C#N)CC(C)(C)OC2	none
COc1ccc(N2C(=O)c3[nH]nc(-c4ccccc4)c3C2c2cccc(C(F)(F)F)c2)cc1 (stereo not drawn)	none (no result: bovine MsrA act, Tb MetRS inh, m5-HT2A agonist, AI-2 QS modul, AHR act)
COc1ccc(NC(=O)Cn2nc(C)c3ccccc3c2=O)cc1	AI-2 QS modul -92 | JMH597 growth inactive | BB721 lum counter 97 | BB721 growth rt inactive | JMH597 AI-2 mod 98
Clc1ccc(OCc2cc(-c3ccccc3)no2)cc1Cl	AI-2 QS modul inconclusive | JMH597 growth inactive | BB721 lum counter 97.0 | BB721 growth rt inactive | JMH597 AI-2 mod 98.2
O=C(NN1C(=O)NC2(CCCCC2)C1=O)c1ccc(Cl)c(Cl)c1	none (no result: AI-2 QS modul)
Cc1ccc(CNC(=O)COC(=O)CCOc2ccc(C)cc2)cc1	none
O=C(CN1C(=O)c2ccccc2C1=O)Nc1ccc(-c2nc3ccccc3o2)cc1	AI-2 QS modul -92 | JMH597 growth inactive | BB721 lum counter 87 | BB721 growth rt inactive | JMH597 AI-2 mod 93
CC(C)c1ccc(OCC(=O)N2CCc3ccccc3C2)cc1	AI-2 QS modul inconclusive | JMH597 growth inactive | BB721 lum counter 85 | BB721 growth rt inactive | JMH597 AI-2 mod 90
CC(Sc1nnc(-c2ccccc2F)n1C)C(=O)NC1CCCCC1 (stereo not drawn)	none (no result: AI-2 QS modul)
COc1cccc(NC(=O)Cn2nnc(-c3ccccc3N)n2)c1	AI-2 QS modul -81.3 | JMH597 growth inactive | BB721 lum counter 97.0 | BB721 growth rt inactive | JMH597 AI-2 mod 96.8
N#Cc1cccc(NC(=O)CN2C(=O)NC(Cc3ccccc3)C2=O)c1 (stereo not drawn)	AI-2 QS modul -84 | JMH597 growth inactive | BB721 lum counter 89 | BB721 growth rt inactive | JMH597 AI-2 mod 93
COc1cc(OC)cc(C(=O)NCC(=O)N2CCN(Cc3ccccc3)CC2)c1	none (no result: AI-2 QS modul)
COc1cc(NC(=O)CN2C(=O)NC(c3ccccc3)(c3ccccc3)C2=O)cc(OC)c1	AI-2 QS modul -89.1 | JMH597 growth inactive | BB721 lum counter inactive | BB721 growth rt inactive | JMH597 AI-2 mod inactive
O=C(NCc1ccccc1)C1CCCN(c2cnccn2)C1 (stereo not drawn)	none
COc1cc2c(cc1OC)/C(=C/C(=O)c1ccccc1)NCC2	none
O=C(CCC1CC(=O)Nc2ccccc21)NCc1cccnc1 (stereo not drawn)	none
Cc1cc(N2CCN(C(=O)OC(C)(C)C)C[C@@H]2C)ccc1Br	none (no result: bovine MsrA act, Tb MetRS inh, m5-HT2A agonist, AI-2 QS modul, AHR act)
COc1cccc(NC(=O)CN2C(=O)NC(C)(c3ccc(C)cc3)C2=O)c1 (stereo not drawn)	AI-2 QS modul -90.0 | JMH597 growth inactive | BB721 lum counter 92.0 | BB721 growth rt inactive | JMH597 AI-2 mod 95.4
COc1cccc(NC(=O)CN2C(=O)NC(c3ccccc3)(c3ccccc3)C2=O)c1	AI-2 QS modul -93.5 | JMH597 growth inactive | BB721 lum counter 93.4 | BB721 growth rt inactive | JMH597 AI-2 mod 96.6
CCN1CCN(CC(O)COc2ccc(Cl)cc2)CC1 (stereo not drawn)	none
C[C@H](NS(=O)(=O)c1ccc(F)cc1)C(=O)OCC(=O)c1c(N)n(C)c(=O)n(C)c1=O	none (no result: AI-2 QS modul)
CC(=NNc1cc(C)c2ccccc2n1)c1ccccn1	none (no result: bovine MsrA act, Tb MetRS inh, m5-HT2A agonist, AI-2 QS modul, AHR act)
CCCc1nnc(NC(=O)CCN2C(=O)c3ccccc3C2=O)s1	AI-2 QS modul -87 | JMH597 growth inactive | BB721 lum counter 94 | BB721 growth rt inactive | JMH597 AI-2 mod 96
O=c1oc2ccccc2cc1NCc1ccccc1O	AI-2 QS modul -94 | JMH597 growth inactive | BB721 lum counter 97 | BB721 growth rt inactive | JMH597 AI-2 mod 98
O=C(O)c1cccnc1Sc1ccc(Br)cc1	AI-2 QS modul -84 | JMH597 growth inactive | BB721 lum counter 97 | BB721 growth rt inactive | JMH597 AI-2 mod 97
COC(=O)c1ccc(C(=O)OC)c(NC(=O)Nc2ccc3c(c2)OCO3)c1	none
Cc1ccc(OCc2cc(C(=O)N(C)Cc3cc(C4CC4)n[nH]3)no2)cc1C	AI-2 QS modul -81.2 | JMH597 growth inactive | BB721 lum counter 84.5 | BB721 growth rt inactive | JMH597 AI-2 mod 89.6
Nc1nc(SCC(=O)Nc2cccc(F)c2)n[nH]1	none (no result: AI-2 QS modul)
COC(=O)c1ccc(CNC(=O)c2ccc(OC)c(S(=O)(=O)NC3CCCC3)c2)cc1	none (no result: AI-2 QS modul)
CN(C)S(=O)(=O)c1ccc(NC(=O)COc2ncnc3sccc23)cc1	AI-2 QS modul -96.9 | JMH597 growth inactive | BB721 lum counter 99.6 | BB721 growth rt inactive | JMH597 AI-2 mod 99.8
O=C(CCc1c[nH]c2ccccc12)Nc1ccc(Oc2cccnc2)cc1	none (no result: bovine MsrA act, Tb MetRS inh, m5-HT2A agonist, AI-2 QS modul, AHR act)
O=[N+]([O-])c1ccc(NC2CCCC2)cc1	AI-2 QS modul -83 | JMH597 growth inactive | BB721 lum counter 93 | BB721 growth rt inactive | JMH597 AI-2 mod 94
O=C(N[C@H](C(=O)N1CCC[C@H]1C(=O)NC1CCCC1)c1ccccc1)c1ccccc1	none (no result: bovine MsrA act, Tb MetRS inh, m5-HT2A agonist, AI-2 QS modul, AHR act)
NC(=O)c1ncn([C@@H]2O[C@H](C(=O)N[C@H](Cc3c[nH]c4ccccc34)C(=O)N3CCN(C(=O)N4CCOCC4)CC3)[C@@H](O)[C@H]2O)n1	none (no result: bovine MsrA act, Tb MetRS inh, m5-HT2A agonist, AI-2 QS modul, AHR act)
